Values without a mark were called inactive. The list shows a part of the results. Records with an inconclusive call do not appear. The source made the active and inactive calls.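 How the source made its calls, unless noted: active means thallium flux slope above the same plate's solvent-control mean plus 3 SD in both duplicate wells; inconclusive means duplicate wells that disagreed; inactive means the rest.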

The first experiment can be described thus: native HEK Tl+ uptake effects, second counter-screen – HEK cells, counterscreen 2, counter-screen for KCC2 modulator project, confirmation (AID 1718).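 Further: run without ouabain in cells lacking the KCC2 cotransporter; slope of fluorescence scaled to its starting value between 10 and 20 s.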 As to conditions: HEK293 parental, thallium flux FluoZin-2 fluorescence slope; at 10 µM. The essentials: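 System: Parental HEK cells | Also added: Thallium sulfate stimulus buffer | Compound dosing: Single 10 µM final compound dose, 0.1% DMSO | Schedule: Overnight cell culture at 37 °C, 48 min dye loading, compound before thallium | Signal: FluoZin-2 fluorescence kinetics | Repeats: Replicate wells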
In the case of `Cc1cc(C(=O)NNC(=S)Nc2ccccc2C)cs1`, the thallium flux slope was 0.0109. Consider `O=C(N/N=C/c1ccc(Br)o1)c1cncc(Br)c1`, for which the thallium flux slope is 0.0107 (active). Same read-out and setting: the figure for `O=C(Cc1csc(Nc2nc(=S)[nH]c3ccccc23)n1)NCCCN1CCN(c2cccc(Cl)c2)CC1` is 0.0172 (active).

`COc1cc(OC)cc(C(=O)NCCSCc2ccco2)c1`: the thallium flux slope was 0.0101. As to `COC(=O)c1sc(NC(=S)NC(=O)c2ccc(C)cc2)nc1C`, the thallium flux slope was 0.0234 (active). Consider `O=C(CNCc1cccs1)Nc1cc(S(=O)(=O)N2CCCC2)ccc1Cl`, for which the thallium flux slope was 0.0101. Regarding `CC1Cc2ccccc2N1C(=O)CSc1nc2ccccc2o1` (configuration not stated), the thallium flux slope was 0.00901. For the compound `Oc1c(Cl)cc(Cl)c(Cl)c1Cc1c(O)c(Cl)cc(Cl)c1Cl`, the thallium flux slope is 0.0102. Take `Cc1ccccc1NC(=S)NNC(=O)c1cccc(Br)c1`: the thallium flux slope was 0.0126. As for `COc1cccc(NC(=S)NC(=O)c2c(Cl)c(C)nn2C)c1`, the thallium flux slope is 0.0309 (active). Consider `Cn1c(CCCOc2ccc(Cl)cc2Cl)n[nH]c1=S`, for which the thallium flux slope is 0.00939.

As to `CC1CCCCN1S(=O)(=O)c1ccc(C(=O)Nc2nnc(-c3cccs3)o2)cc1` (configuration not stated), the thallium flux slope was 0.0123. Take `CCCCn1c(=S)[nH]c2ncccc2c1=O`: the thallium flux slope is 0.0266 (active).

Take `COc1cccc2sc(Nc3nc(C)c(C(C)=O)s3)nc12`: the thallium flux slope was 0.0124. Turning to `COc1ccccc1N1CCN(C(=O)CSc2ncnc3c2cnn3-c2ccc(C)c(C)c2)CC1`, the thallium flux slope was 0.0103. As to `CS(=O)(=O)N(CC(=O)N1CCN(c2ccc(F)cc2)CC1)C1CCCCC1`, the thallium flux slope was 0.0102. On to `O=C(NNC(=S)NC(=O)c1cn(-c2ccccc2)nc1-c1ccccc1)c1ccncc1`, for which the thallium flux slope is 0.0155 (active).

As to `CCCCn1c(SCC(=O)NCC2CCCO2)nc2ccc(N3CCOCC3)cc2c1=O` (configuration not stated), the thallium flux slope was 0.013 (active). For `COc1ccccc1-n1cnc2cc(NS(=O)(=O)c3ccccc3)ccc21`, the thallium flux slope is 0.00966. The same measure, in the same setting: the figure for `Cc1ccc(-n2ncc3c(Nc4cccc(C(=O)O)c4)ncnc32)cc1` is 0.0099. Still for that read-out and setting: as for `Cn1c(C(=O)NCCc2ccsc2)cc2c(=O)n(C)c3ccccc3c21`, the figure is 0.00931; as for `Cc1ccc(C)c(NC(=S)NNC(=S)Nc2ccc(C(C)C)cc2)c1`, 0.0121. On the same count and under the same terms, the figure for `Cc1ccc(OCC(=O)N2CCN(C(=O)c3cccnc3)CC2)cc1` is 0.0114; for `O=C(Nc1ccc2oc(-c3ccccc3F)nc2c1)c1ccco1` it is 0.00945. In the case of `Cc1cc(C)c2cc(CN(Cc3cccs3)Cc3nnnn3CC3CCCO3)c(=O)[nH]c2c1` (configuration not stated), the thallium flux slope was 0.00821. The same measure, in the same setting: the figure for `Cc1ccc(N=Cc2c(O)n(-c3nccs3)c(=O)c3ccccc23)c(C)c1` is 0.00674 (active). Regarding `Cc1cccc(-n2c(SCC(N)=O)nc3c(c2=O)C2(CCCCC2)Cc2ccccc2-3)c1`, the thallium flux slope was 0.0138 (active). Consider `O=C(Nc1ccn(Cc2ccccc2)n1)c1cccc(F)c1`, for which the thallium flux slope is 0.00931. For the compound `COc1ccc(Cl)cc1C(=O)NNC(=S)NC(=O)/C=C/c1ccco1`, the thallium flux slope is 0.0335 (active). On to `O=C(C1CCN(c2nnc(-n3cccc3)s2)CC1)N1CCc2ccccc2C1`, for which the thallium flux slope was 0.0107.

Turning to `Fc1ccc(COc2cccc(-c3n[nH]c(=S)o3)c2)cc1`, the thallium flux slope was 0.0338 (active). Consider `Cc1c(C(=O)NC(=S)NCc2cccnc2)oc2ccccc12`, for which the thallium flux slope is 0.0284 (active).

Consider `COCCn1c(C)cc(C(=O)CSc2ncnc3sc4c(c23)CCC4)c1C`, for which the thallium flux slope was 0.0112.

With `O=C(CSc1ccc(-c2cccs2)nn1)Nc1ccccc1F`, the thallium flux slope was 0.0107.

With `O=C(c1cc(-c2ccc(O)cc2)on1)N1CCCc2ccccc21`, the thallium flux slope is 0.0111.

Consider `CCCCC(CC)CNC(=O)C(=O)C1C(=O)Nc2ccccc21` (configuration not stated), for which the thallium flux slope was 0.0126.

The next experiment can be described thus: blockers of RIG-like receptor reporter activation – cell-based, Sendai virus stimulus, luciferase, 10K MLSCN set, TLR/RLR signaling modifier project, primary screen (AID 602276;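 active means inhibition at or above 50% at 10 µM; inactive means inhibition below 50%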;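 further: firefly luciferase from ISG56 promoter only with Renilla not read in this screen; 0% = Sendai virus plus DMSO and 100% = medium plus DMSO without virus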). As to conditions: HEK293 RL24 IRF3 luciferase reporter, at 10 µM, active compounds read high. (In general: A reporter such as luciferase makes a cellular process visible.)
The inhibition is the relative decrease from the control value, in per cent. For the compound `COc1ccccc1-n1cnc2cc(NS(=O)(=O)c3ccccc3)ccc21`, the inhibition is -18.8%.

Regarding `O=c1c2ccccc2[nH]c(=S)n1CCN1CCC(=C(c2ccc(F)cc2)c2ccc(F)cc2)CC1`, the inhibition was 8.28%. Regarding `O=C(C1CCN(c2nnc(-n3cccc3)s2)CC1)N1CCc2ccccc2C1`, the inhibition is 0.226%.

A short description of the next experiment: TLR3 IRF3 reporter activation blockers – cell-based, poly I:C stimulus, luciferase, 10K MLSCN set, primary screen (AID 602277;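 active means inhibition of the reporter signal at or above 50%; inactive means inhibition below 50%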). As to conditions: HEK293-TLR3 RL24 IRF3 luciferase reporter, at 10 µM, active compounds read high.
For `COc1ccccc1-n1cnc2cc(NS(=O)(=O)c3ccccc3)ccc21`, the inhibition is 98.4% (active). On to `O=c1c2ccccc2[nH]c(=S)n1CCN1CCC(=C(c2ccc(F)cc2)c2ccc(F)cc2)CC1`, for which the inhibition was 23.8%. Turning to `O=C(C1CCN(c2nnc(-n3cccc3)s2)CC1)N1CCc2ccccc2C1`, the inhibition was 24.9%.
